Laboratory results published in ChEMBL document CHEMBL4196173, “Stabilized β-Hairpin Peptide Inhibits Insulin Degrading Enzyme” (J Med Chem, 2018).
Bridge positions count the residues as written; N and C are the ends. Square brackets hold non-standard residues; d marks the D form. Peptide text beside a SMILES is read from it. * marks the point of attachment. Ileψ(thiazoline)Cys = CC[C@H](C)[C@H](N)C1=N[C@H](C(=O)*)CS1; dOrn = NCCC[C@@H](N)C(=O)O

Assays:
[1] = target: T1, Insulin-degrading enzyme (Mus musculus, UniProt Q9JHR7); assay: Inhibition of mouse His-tagged IDE (42 to 1019 residues) using fluorophore/quencher-tagged RPPGFSAFK(Dnp)-OH peptide as substrate preincubated for 10 mins followed by substrate addition measured over 5 mins by TR-FRET assay
T1 sequence (Q9JHR7 whole entry): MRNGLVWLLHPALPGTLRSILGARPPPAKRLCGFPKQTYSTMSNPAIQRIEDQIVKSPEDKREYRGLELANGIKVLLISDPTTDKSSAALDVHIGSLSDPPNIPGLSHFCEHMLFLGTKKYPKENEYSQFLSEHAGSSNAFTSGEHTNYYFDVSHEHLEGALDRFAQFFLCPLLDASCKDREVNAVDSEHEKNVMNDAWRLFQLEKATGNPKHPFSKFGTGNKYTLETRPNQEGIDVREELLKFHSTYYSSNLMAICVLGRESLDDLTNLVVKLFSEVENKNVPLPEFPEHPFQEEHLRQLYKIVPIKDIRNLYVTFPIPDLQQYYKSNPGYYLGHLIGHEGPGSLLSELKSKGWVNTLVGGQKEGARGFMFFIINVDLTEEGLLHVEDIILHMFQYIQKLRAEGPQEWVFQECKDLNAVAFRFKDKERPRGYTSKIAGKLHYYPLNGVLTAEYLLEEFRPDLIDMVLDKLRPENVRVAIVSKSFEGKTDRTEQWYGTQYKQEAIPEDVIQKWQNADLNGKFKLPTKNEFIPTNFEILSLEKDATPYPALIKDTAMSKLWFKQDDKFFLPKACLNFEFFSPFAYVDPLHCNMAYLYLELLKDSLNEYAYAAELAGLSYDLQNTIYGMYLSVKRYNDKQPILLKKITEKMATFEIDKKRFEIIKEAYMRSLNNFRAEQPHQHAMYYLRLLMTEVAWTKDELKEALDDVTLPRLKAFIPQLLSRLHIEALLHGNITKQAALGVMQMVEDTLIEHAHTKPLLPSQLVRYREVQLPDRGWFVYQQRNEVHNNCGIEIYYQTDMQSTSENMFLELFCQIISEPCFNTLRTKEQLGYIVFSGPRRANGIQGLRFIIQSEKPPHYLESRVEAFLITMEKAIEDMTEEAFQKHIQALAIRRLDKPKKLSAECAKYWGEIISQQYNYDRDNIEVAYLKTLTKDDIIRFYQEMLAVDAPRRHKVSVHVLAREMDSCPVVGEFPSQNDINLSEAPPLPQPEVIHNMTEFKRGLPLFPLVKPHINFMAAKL

[2] = Drug uptake in human HeLa cells at 5 uM using FITC-labeled compound after 2 hrs at 310 K by DAPI-staining based confocal microscopy; assay type: ADME, cell-based
[3] = Drug uptake in human HeLa cells at 5 uM using FITC-labeled compound after 2 hrs at 310 K by trypan blue-fluorescence based FACS analysis; assay type: ADME, cell-based
Procedure, shortened: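 HeLa cells were grown overnight in DMEM with 10% FBS, then given 5 μM FITC-labelled peptide in FBS-free medium for 2 h at 310 K. Cells were washed with PBS and 0.4% trypan blue, trypsinized and washed. Mean fluorescence was measured by flow cytometry with gated cell counts. Three independent experiments.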

[4] = Hemolytic activity against mouse RBC at 300 uM after 1 hr at 310 K; assay type: ADME, cell-based, Erythrocyte; settings: mouse red blood cells (erythrocytes), read-out: Activity
Procedure, shortened: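 Fresh mouse red cells were washed six times and suspended at 1 × 10^8 cells/mL in PBS. Peptides at 2.3–300 μM were added for 1 h at 310 K. After centrifugation, hemoglobin in the supernatant was read at 576 nm. PBS served as 0% and 0.1% Triton X-100 as 100% lysis. Three independent experiments in duplicate.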

[5] = system: HeLa; assay: Cytotoxicity against human HeLa cells assessed as reduction in cell viability at <300 uM after 24 hrs at 310 K by MTT assay; assay type: cell-based
Procedure, shortened: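 HeLa cells were grown overnight in DMEM with 10% FBS, then exposed to serial dilutions starting at 300 μM in medium with 5% FBS for 24 h at 310 K under 5% CO2. MTT was added for a further 4 h and formazan absorbance read at 490 nm. Three independent experiments in duplicate.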

IC50 [1] | Compound | other results
0.077 µM | CC(C)C[C@H](NC(=O)[C@@H]1CSC[C@H](NC(=O)[C@H](Cc2ccccc2)NC(=O)[C@H](CCCNC(=N)N)NC(=O)[C@H](Cc2c[nH]c3ccccc23)NC(=O)[C@@H](N)CCC(=O)O)C(=O)NCC(=O)NCC(=O)NCC(=O)N2CCC[C@@H]2C(=O)N2CCC[C@H]2C(=O)N[C@@H](CCC(=O)O)C(=O)N1)C(=O)N[C@@H](Cc1ccc(O)cc1)C(=O)N[C@@H](CC(C)C)C(=O)N[C@H](C(=O)N[C@H](CS)C(=O)NCC(N)=O)C(C)C | 
0.06 µM | CC(C)C[C@H](NC(=O)[C@@H]1CSC[C@H](NC(=O)[C@H](Cc2ccccc2)NC(=O)[C@H](CCCNC(=N)N)NC(=O)[C@H](Cc2c[nH]c3ccccc23)NC(=O)[C@@H](N)CCC(=O)O)C(=O)NCC(=O)N2CCC[C@@H]2C(=O)N2CCC[C@H]2C(=O)N[C@@H](CCC(=O)O)C(=O)N1)C(=O)N[C@@H](Cc1ccc(O)cc1)C(=O)N[C@@H](CC(C)C)C(=O)N[C@H](C(=O)N[C@H](CS)C(=O)NCC(N)=O)C(C)C | 
0.601 µM | CC(C)C[C@H](NC(=O)[C@H](C)NC(=O)[C@H](CCC(=O)O)NC(=O)[C@@H]1CCCN1C(=O)[C@H]1CCCN1C(=O)[C@H](Cc1ccccc1)NC(=O)[C@H](CCCNC(=N)N)NC(=O)[C@H](Cc1c[nH]c2ccccc12)NC(=O)[C@@H](N)CCC(=O)O)C(=O)N[C@@H](Cc1ccc(O)cc1)C(N)=O | 
0.044 µM | CC(C)C[C@H](NC(=O)[C@@H]1CNC(=O)C[C@H](NC(=O)[C@H](Cc2ccccc2)NC(=O)[C@H](CCCNC(=N)N)NC(=O)[C@H](Cc2c[nH]c3ccccc23)NC(=O)[C@@H](N)CCC(=O)O)C(=O)NCC(=O)NCC(=O)NCC(=O)N2CCC[C@@H]2C(=O)N2CCC[C@H]2C(=O)N[C@@H](CCC(=O)O)C(=O)N1)C(=O)N[C@@H](Cc1ccc(O)cc1)C(=O)N[C@@H](CC(C)C)C(=O)N[C@H](C(=O)N[C@@H](CS)C(=O)NCC(N)=O)C(C)C | Drug uptake [2]: Active; Drug uptake [3]: Active
0.23 µM | CC(C)C[C@H](NC(=O)[C@H](C)NC(=O)[C@@H](N)CCC(=O)O)C(=O)N[C@@H](Cc1ccc(O)cc1)C(=O)N[C@@H](CC(C)C)C(=O)N[C@H](C(=O)N[C@@H](CS)C(=O)NCC(N)=O)C(C)C (H-EALYLVCG-NH2) | 
0.3 µM | CC(C)C[C@H](NC(=O)[C@H](C)NC(=O)[C@H](CCC(=O)O)NC(=O)CNC(=O)CNC(=O)[C@H](Cc1ccccc1)NC(=O)[C@H](CCCNC(=N)N)NC(=O)[C@H](Cc1c[nH]c2ccccc12)NC(=O)[C@@H](N)CCC(=O)O)C(=O)N[C@@H](Cc1ccc(O)cc1)C(=O)N[C@@H](CC(C)C)C(=O)N[C@H](C(=O)N[C@@H](CS)C(=O)NCC(N)=O)C(C)C (H-EWRFGGEALYLVCG-NH2) | Drug uptake [2]: Active; hemolysis at 1 h, 300 µM [4]: < 10%; Drug uptake [3]: Active
> 20 µM | CC(C)C[C@H](NC(=O)[C@H](C)NC(=O)[C@H](CCC(=O)O)NC(=O)[C@@H]1CCCN1C(=O)[C@H]1CCCN1C(=O)[C@H](Cc1ccccc1)NC(=O)[C@@H](N)CCCNC(=N)N)C(=O)N[C@@H](Cc1ccc(O)cc1)C(=O)N[C@@H](CC(C)C)C(=O)N[C@H](C(N)=O)C(C)C | 
 | CC(=O)N[C@@H](CCC(=O)O)C(=O)N[C@@H](Cc1ccccc1)C(=O)N[C@@H](CC(C)C)C(=O)N[C@@H](Cc1c[nH]c2ccccc12)C(=O)N[C@@H](C)C(=O)NCC(=O)N1CCC[C@@H]1C(=O)N1CCC[C@H]1C(=O)N[C@@H](Cc1ccc(O)cc1)C(=O)N[C@@H](C)C(=O)N[C@@H](CS)C(=O)N[C@H](C(=O)NCC(=O)N[C@@H](CCCNC(=N)N)C(=O)N[C@@H](CC(C)C)C(=O)N[C@@H](CCC(=O)O)C(N)=O)C(C)C | Activity [5]: Non-Toxic; hemolysis at 1 h, 300 µM [4]: < 10%
0.086 µM | CC(C)C[C@H](NC(=O)[C@H](C)NC(=O)[C@H](CCC(=O)O)NC(=O)[C@@H]1CCCN1C(=O)[C@H]1CCCN1C(=O)[C@H](Cc1ccccc1)NC(=O)[C@H](CCCNC(=N)N)NC(=O)[C@H](Cc1c[nH]c2ccccc12)NC(=O)[C@@H](N)CCC(=O)O)C(=O)N[C@@H](Cc1ccc(O)cc1)C(=O)N[C@@H](CC(C)C)C(=O)N[C@H](C(N)=O)C(C)C | 
0.17 µM | CC(C)C[C@H](NC(=O)[C@H](C)NC(=O)[C@@H](N)CCC(=O)O)C(=O)N[C@@H](Cc1ccc(O)cc1)C(=O)N[C@@H](CC(C)C)C(=O)N[C@H](C(=O)N[C@@H](CS)C(=O)NCC(=O)N1CCC[C@@H]1C(=O)N1CCC[C@H]1C(=O)N[C@@H](Cc1ccccc1)C(=O)N[C@@H](CCCNC(=N)N)C(=O)N[C@@H](Cc1c[nH]c2ccccc12)C(=O)N[C@@H](CCC(=O)O)C(N)=O)C(C)C | 
0.074 µM | CC(C)C[C@H](NC(=O)[C@H](C)NC(=O)[C@H](CCC(=O)O)NC(=O)[C@@H]1CCCN1C(=O)[C@H]1CCCN1C(=O)[C@H](Cc1ccccc1)NC(=O)[C@H](CCCNC(=N)N)NC(=O)[C@H](Cc1c[nH]c2ccccc12)NC(=O)[C@@H](N)CCC(=O)O)C(=O)N[C@@H](Cc1ccc(O)cc1)C(=O)N[C@@H](CC(C)C)C(=O)N[C@H](C(=O)N[C@H](CS)C(=O)NCC(N)=O)C(C)C | Drug uptake [2]: Active; Drug uptake [3]: Active
> 200 µM | CC[C@H](C)[C@H](N)C1=N[C@H](C(=O)N[C@@H](CC(C)C)C(=O)N[C@H](CCC(=O)O)C(=O)N[C@H](C(=O)N[C@H]2CCCCNC(=O)[C@H](CC(N)=O)NC(=O)[C@@H](CC(=O)O)NC(=O)[C@H](Cc3cnc[nH]3)NC(=O)[C@@H](Cc3ccccc3)NC(=O)[C@H]([C@@H](C)CC)NC(=O)[C@@H](CCCN)NC2=O)[C@@H](C)CC)CS1 [BACITRACIN] ({Ileψ(thiazoline)Cys}-L[dE]IK[dOrn]I[dF]H[dD]N; lactam 4-C) | 
> 20 µM | CC(C)C[C@H](NC(=O)[C@H](C)NC(=O)[C@H](CCC(=O)O)NC(=O)[C@@H]1CCCN1C(=O)[C@H]1CCCN1C(=O)[C@H](Cc1ccccc1)NC(=O)[C@@H](N)CCCNC(=N)N)C(=O)N[C@@H](Cc1ccc(O)cc1)C(N)=O | 
